Results: ChEMBL document CHEMBL3751702, “Comprehensive Analysis of Structure-Activity Relationships of α-Ketoheterocycles as sn-1-Diacylglycerol Lipase α Inhibitors” (J Med Chem, 2015)

Target: T1, Diacylglycerol lipase-alpha (Homo sapiens, UniProt Q9Y4D2)
T1 sequence (Q9Y4D2 whole entry): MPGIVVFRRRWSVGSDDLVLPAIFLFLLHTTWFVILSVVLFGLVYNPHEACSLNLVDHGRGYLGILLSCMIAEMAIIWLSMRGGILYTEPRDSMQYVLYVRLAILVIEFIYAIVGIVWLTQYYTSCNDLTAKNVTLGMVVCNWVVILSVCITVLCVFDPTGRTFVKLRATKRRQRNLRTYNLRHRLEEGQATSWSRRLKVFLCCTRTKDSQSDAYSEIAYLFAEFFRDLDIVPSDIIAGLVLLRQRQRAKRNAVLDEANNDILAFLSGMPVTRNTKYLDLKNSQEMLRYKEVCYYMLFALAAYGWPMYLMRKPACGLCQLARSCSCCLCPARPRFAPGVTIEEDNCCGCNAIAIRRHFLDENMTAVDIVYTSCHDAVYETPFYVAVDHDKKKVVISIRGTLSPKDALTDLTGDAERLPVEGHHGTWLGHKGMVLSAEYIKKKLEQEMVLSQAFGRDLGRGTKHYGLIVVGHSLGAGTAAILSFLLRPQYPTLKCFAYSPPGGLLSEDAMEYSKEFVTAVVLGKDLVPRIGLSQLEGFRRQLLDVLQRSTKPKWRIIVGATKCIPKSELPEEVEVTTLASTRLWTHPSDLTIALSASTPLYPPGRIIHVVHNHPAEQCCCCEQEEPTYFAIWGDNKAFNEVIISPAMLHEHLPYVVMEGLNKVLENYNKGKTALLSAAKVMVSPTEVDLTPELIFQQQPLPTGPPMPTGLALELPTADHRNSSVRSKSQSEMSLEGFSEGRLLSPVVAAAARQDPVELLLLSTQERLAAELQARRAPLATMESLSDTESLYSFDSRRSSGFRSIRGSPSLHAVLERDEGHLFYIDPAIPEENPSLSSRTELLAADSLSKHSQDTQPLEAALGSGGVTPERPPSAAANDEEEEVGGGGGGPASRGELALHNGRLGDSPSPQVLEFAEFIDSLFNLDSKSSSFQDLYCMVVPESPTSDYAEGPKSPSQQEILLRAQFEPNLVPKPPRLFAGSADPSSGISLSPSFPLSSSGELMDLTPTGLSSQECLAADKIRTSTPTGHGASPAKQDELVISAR
Assay: Inhibition of full-length human DAGLalpha expressed in HEK293T cell membranes using para-nitrophenylbutyrate by colorimetric assay
Assay type: cell-based, HEK-293T
Procedure, shortened: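 Membranes from HEK293T cells transiently transfected with full-length human DAGL-α (pcDNA3.1; PEI transfection, harvested at 72 h), diluted to 0.05 μg/μL final protein in 50 mM HEPES pH 7.2. Screen at 10 μM in duplicate; dose response by 10-fold serial dilution.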

| IC50 [nM] | SMILES |
| --- | --- |
| 3630 | O=C(CCCCCc1ccccc1)c1nc2ccccc2o1 |
| 2400 | CCCCC/C=C\C/C=C\C/C=C\C/C=C\CCCC(=O)c1nc2ncccc2o1 |
| > 10000 | O=C(CCCCCc1ccccc1)c1nc2ncccc2s1 |
| 1410 | O=C(CCCCCc1ccccc1)c1nc2cc(F)ccc2o1 |
| 1700 | O=C(CCCCCc1ccccc1)c1nc2cccnc2o1 |
| 12000 | O=C(CCCCCc1ccccc1)c1nc2ccccc2[nH]1 |
| 204 | O=C(CCCCCc1ccccc1)c1nc2cnccc2o1 |
| 1230 | O=C(CCCCCc1ccccc1)c1nc2ncccc2[nH]1 |
| 195 | CCCCCCCC/C=C\CCCCCCCC(=O)c1nc2ccccc2[nH]1 |
| 117 | O=C(CCCCCc1ccccc1)c1nc2c(F)cccc2o1 |
| > 10000 | O=C(CCCCCc1ccccc1)c1nc2ccccc2s1 |
